Measured values gathered from unrelated publications.
Target: Serine/threonine-protein kinase TBK1 (TBK1, Homo sapiens, UniProt Q9UHD2)
Observed: enzyme activity
Mode: inhibitor
Sequence (Q9UHD2 1-729, as in one of the studies): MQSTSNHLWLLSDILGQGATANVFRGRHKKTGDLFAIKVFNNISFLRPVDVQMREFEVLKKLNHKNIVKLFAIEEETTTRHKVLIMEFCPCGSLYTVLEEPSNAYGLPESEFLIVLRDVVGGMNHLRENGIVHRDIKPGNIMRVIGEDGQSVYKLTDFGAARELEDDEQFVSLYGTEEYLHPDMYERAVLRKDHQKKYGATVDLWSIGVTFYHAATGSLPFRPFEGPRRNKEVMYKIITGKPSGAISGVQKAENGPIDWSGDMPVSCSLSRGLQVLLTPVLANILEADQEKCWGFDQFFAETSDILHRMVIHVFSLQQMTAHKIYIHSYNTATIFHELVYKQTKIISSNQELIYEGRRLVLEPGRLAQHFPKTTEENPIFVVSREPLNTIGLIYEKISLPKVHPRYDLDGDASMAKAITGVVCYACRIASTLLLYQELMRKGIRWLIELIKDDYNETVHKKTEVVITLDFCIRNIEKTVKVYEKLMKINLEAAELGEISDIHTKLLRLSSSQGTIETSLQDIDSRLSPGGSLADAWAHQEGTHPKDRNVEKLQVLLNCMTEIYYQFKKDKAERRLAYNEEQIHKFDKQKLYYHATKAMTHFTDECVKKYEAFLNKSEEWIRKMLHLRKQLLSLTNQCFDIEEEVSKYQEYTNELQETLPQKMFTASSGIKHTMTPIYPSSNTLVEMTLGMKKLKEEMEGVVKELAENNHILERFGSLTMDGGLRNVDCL

Oc1cccc(-c2nc(N3CCOCC3)c3oc4ncccc4c3n2)c1
remaining activity (10 µM): 91%

CC(C)(C)C(=O)c1sc(NC2CCCCC2)nc1N
remaining activity (10 µM): 95%

Cc1cnc(NC2CCOCC2)nc1-n1cnc(C(=O)NC(CN)c2cc(F)cc(Cl)c2)c1 (stereo not drawn)
remaining activity (radiometric; 1 µM): 61%

O=C(Nc1cnn(-c2csc(C(=O)NC3COC3)c2)c1)Nc1ccccc1Cl
remaining activity (5 µM): 102%

CCN(CC)c1ccc(C2=NNC(=O)CC2C)cc1[N+](=O)[O-] (stereo not drawn)
remaining activity (10 µM): 104%

COc1cc(Nc2cnc(C#N)c(O[C@H](C)CN(C)C)n2)ncc1-c1cnn(C)c1
remaining activity (radiometric; 10 µM): 55%

Brc1cnc(Nc2cccc(CN3CCOCC3)c2)nc1NCCc1c[nH]cn1
remaining activity (radiometric; 1 µM): 21%

Nc1nc(NC2CCCCC2)sc1C(=O)c1ccccc1
remaining activity (10 µM): 88%

Cc1nn(CC(F)(F)F)cc1Nc1ncc(Br)c(NCc2ccc(S(N)(=O)=O)cc2)n1
remaining activity (radiometric; 1 µM): 5%

O=C(Nc1cnn(-c2csc(C(=O)NC3COC3)c2)c1)Nc1c(F)cccc1Cl
remaining activity (5 µM): 98.8%

CC(C)(C)c1nc2c(s1)c1nc(N)ncc1c1ccc(NS(=O)(=O)c3c(F)cccc3F)c(F)c12
remaining activity (radiometric; 1 µM): 95%

c1cc(CN2CCOCC2)cc(Nc2ncc(C3CC3)c(NCCc3c[nH]cn3)n2)c1
remaining activity (radiometric; 1 µM): 43%
